According to ChEMBL document CHEMBL1159346, “Antineoplastic agents. 488. Isolation and structure of yukonin from a yukon territory fungus” (2003):
≈ marks a conversion by molar mass, not a printed value.

Key:
Type in all cases: functional
Candida albicans = assay: Antimicrobial activity against Candida albicans by broth microdilution method
Procedure, shortened: (§1)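 Yeast strains: Candida albicans ATCC 90028 and Cryptococcus neoformans ATCC 90112. Tested by broth microdilution following the NCCLS reference broth dilution method for yeasts. The MIC was read as the lowest compound concentration giving no visible growth (optically clear wells).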

P388 = assay: Cytotoxicity against mouse P388 cells
NCI-H460 = assay: Cytotoxicity against human NCI-H460 cells
Cryptococcus neoformans = assay: Antimicrobial activity against Cryptococcus neoformans by broth microdilution method; procedure, shortened: as §1
SF-268 = assay: Cytotoxicity against human SF268 cells
BXPC-3 = assay: Cytotoxicity against human BxPC3 cells
MCF7 = assay: Cytotoxicity against human MCF7 cells
DU-145 = assay: Cytotoxicity against human DU145 cells
KM-20L2 = assay: Cytotoxicity against human KM20L2 cells

Row | Structure (SMILES) | MIC (Candida albicans) [µg/mL] | GI50 (P388) [µg/mL] | GI50 (NCI-H460) [µg/mL] | MIC (Cryptococcus neoformans) [µg/mL] | GI50 (SF-268) [µg/mL] | GI50 (BXPC-3) [µg/mL] | GI50 (MCF7) [µg/mL] | GI50 (DU-145) [µg/mL] | GI50 (KM-20L2) [µg/mL]
1 | C[C@@]12CCC[C@]3(C)C4=CC(=O)OCC4=C[C@@H](OC1=O)[C@@H]23 | 64 (≈ 233 µM) | 0.31 (≈ 1.13 µM) | 0.48 (≈ 1.75 µM) | 16 (≈ 58.3 µM) | 0.57 (≈ 2.08 µM) | 1.8 (≈ 6.56 µM) | 0.69 (≈ 2.52 µM) | 0.34 (≈ 1.24 µM) | 0.45 (≈ 1.64 µM)
2 | CO[C@H]1OC(=O)C=C2C1=C[C@H]1OC(=O)[C@@]3(C)CCC[C@@]2(C)[C@@H]13 | 8 (≈ 26.3 µM) | 4.1 (≈ 13.5 µM) | 0.24 (≈ 0.789 µM) | 2 (≈ 6.57 µM) | 0.24 (≈ 0.789 µM) | 0.36 (≈ 1.18 µM) | 0.33 (≈ 1.08 µM) | 0.14 (≈ 0.46 µM) | 0.21 (≈ 0.69 µM)
3 | C[C@@]12CCC[C@]3(C)C4=CC(=O)O[C@@H](O)C4=C[C@@H](OC1=O)[C@@H]23 [YUKONIN] | > 64 | > 10 | 4.1 (≈ 14.1 µM) | 64 (≈ 220 µM) | 2.9 (≈ 9.99 µM) | 5.6 (≈ 19.3 µM) | 4 (≈ 13.8 µM) | 2.9 (≈ 9.99 µM) | 3.6 (≈ 12.4 µM)
